Compounds with a hit are over-represented: about 12% of the library has one in this group of screens.
L major viab: reduces viability of Leishmania major promastigotes; resazurin fluorescence viability; inhibition, % at 10 µM; hit rate 9% among 200,000; in the data active = inhibition above about 50%;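 note: promastigotes grown with compound for 44 hours at 28 °C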
Diaphorase act: counter-screen for diaphorase-based assays: diaphorase activators and chemical reducers; Diaphorase/resazurin coupled assay, resorufin fluorescence, 16 min; stronger effect = higher value; 1 = vehicle wells, 0 = NADH-free wells; activation factor at 20 µM; hit rate 0.005% among 190,000; AID 1229;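 active = diaphorase activity raised at least twofold by the compound at 20 µM; inactive = activation factor below 2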
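Measured by – red resorufin fluorescence at 544/590 nm excitation/emission · Test system – Clostridium kluyveri diaphorase, purified enzyme · Incubation – reaction time 16 min, room temperature · Buffer or medium – 50 mM HEPES pH 7.4 with 4.542 mM MgCl2, 0.005% Tween 20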
Diaphorase inh: diaphorase inhibition or chemical oxidation counter-screen. diaphorase resazurin-to-resorufin fluorescence, NADH, 16 min; bacterial (C. kluyveri) enzyme, not human. inhibition, % at 20 µM. hit rate 0.69% among 190,000;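 active = primary screen inhibition at 20 µM above a set limit, cut at about 50% in these data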;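 note: plate controls were DMSO with full reaction for no effect and wells lacking NADH for full effect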
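System: Diaphorase enzyme from Clostridium kluyveri | Amount: Enzyme working solution with 0.14 U/mL diaphorase | Benchmarks: No-NADH positive control and DMSO neutral control | Signal: Fluorescence of resorufin formed from resazurin, Ex 544/Em 590 nm | Schedule: 16-min room-temperature incubation before reading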
ROMK mod: modulators of human ROMK potassium channel. P48048. Tet-inducible ROMK, thallium flux fluorescence; actives lie on both sides. B-score at 10 µM. hit rate 2% among 130,000. AID 1918;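 active = signal ratio slope over the read window, or its plate-corrected B-score, at least 3 SD from the plate mean, either direction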;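 note: B-score of the F/F0 ratio slope over 7 to 12 s after thallium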
WT yeast gro inh: growth inhibition of WT yeast, mitochondrial fusion screen; inhibition, % at 10 µM; mitochondrial fusion phenotypic screen, WT strain; AID 1362; hit rate 2.1% among 190,000; in the data active = inhibition above about 58%; tested in S. cerevisiae
KCC2 mod: modulates chloride dependent transport by human KCC2 | Q9H2X9 | KCC2 cells, thallium flux FluoZin-2 fluorescence | B-score of Tl+ flux slope (higher = more flux/activation; lower = inhibition) at 10 µM | hit rate 2.2% among 190,000 | AID 1456;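 active = thallium flux slope and its plate-corrected score both differing from the plate sample mean at a set confidence after two filtering rounds, in either direction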;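 note: slope of fluorescence scaled to starting intensity during 10 to 20 s after thallium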
Target sequence (Q9H2X9 whole entry, looked up): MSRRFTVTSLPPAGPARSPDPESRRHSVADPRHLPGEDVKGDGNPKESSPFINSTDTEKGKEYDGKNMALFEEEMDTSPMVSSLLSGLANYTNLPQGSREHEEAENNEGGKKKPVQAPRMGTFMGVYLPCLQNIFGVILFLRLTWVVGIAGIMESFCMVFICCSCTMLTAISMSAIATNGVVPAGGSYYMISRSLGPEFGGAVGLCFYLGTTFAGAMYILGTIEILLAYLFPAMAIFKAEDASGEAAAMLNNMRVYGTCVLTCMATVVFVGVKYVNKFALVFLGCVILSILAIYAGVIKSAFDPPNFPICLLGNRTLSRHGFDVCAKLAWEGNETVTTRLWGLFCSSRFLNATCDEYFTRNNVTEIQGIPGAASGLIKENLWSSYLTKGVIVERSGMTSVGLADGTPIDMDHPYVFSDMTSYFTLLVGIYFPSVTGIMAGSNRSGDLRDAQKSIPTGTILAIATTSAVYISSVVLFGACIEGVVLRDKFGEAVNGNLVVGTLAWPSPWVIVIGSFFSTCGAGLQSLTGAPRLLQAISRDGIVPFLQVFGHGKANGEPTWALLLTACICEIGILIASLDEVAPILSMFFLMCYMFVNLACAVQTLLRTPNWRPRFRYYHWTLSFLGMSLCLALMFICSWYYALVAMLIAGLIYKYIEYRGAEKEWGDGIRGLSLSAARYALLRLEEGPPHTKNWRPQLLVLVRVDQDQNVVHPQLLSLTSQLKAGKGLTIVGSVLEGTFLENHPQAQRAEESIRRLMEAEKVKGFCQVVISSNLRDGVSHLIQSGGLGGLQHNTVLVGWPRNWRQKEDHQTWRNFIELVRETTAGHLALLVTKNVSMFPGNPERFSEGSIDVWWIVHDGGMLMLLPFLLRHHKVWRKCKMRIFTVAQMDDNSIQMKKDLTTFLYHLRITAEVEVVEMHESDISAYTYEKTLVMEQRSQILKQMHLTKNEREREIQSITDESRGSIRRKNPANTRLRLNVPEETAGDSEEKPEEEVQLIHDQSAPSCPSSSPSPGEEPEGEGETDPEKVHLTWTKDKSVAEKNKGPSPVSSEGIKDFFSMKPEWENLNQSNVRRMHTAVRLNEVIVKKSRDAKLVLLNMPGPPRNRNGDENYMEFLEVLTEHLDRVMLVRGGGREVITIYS
KCC2 secondary: KCC2 (human) modulation, secondary assay; shares compounds with KCC2 mod; AID 1713; hit rate 15% among 3,700; normalised thallium flux (F/F0 slope) at 10 µM; HEK293-KCC2, thallium flux, FluoZin2 fluorescence; stronger effect = higher value;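 active = thallium flux slope above the same plate's solvent-only control mean plus 3 SD; inconclusive = the two replicate wells disagree; inactive = no significant difference from solvent-only control wells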
KCC2 bumet counter: thallium flux persisting under bumetanide in KCC2 cells, counter-screen secondary assay; HEK293-KCC2 + bumetanide/ouabain, thallium flux FluoZin2; stronger effect = higher value; normalized thallium flux at 10 µM; shares compounds with KCC2 mod; hit rate 49% among 3,700;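 active = thallium entry rate above the same plate's blocked-transporter control wells by more than 3 SD; inconclusive = the two repeat wells disagree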;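 note: raw slope of fluorescence over initial fluorescence between 10 and 20 s after thallium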
KCC2 secondary2: confirmation of human KCC2 transport modulators. shares compounds with KCC2 mod. HEK293-KCC2, thallium flux FluoZin2 fluorescence; actives lie on both sides; F/F0 rise rate, 10–20 s post-thallium. normalized thallium flux at 10 µM. AID 1715. hit rate 23% among 3,700;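 active = thallium flux slope more than 3 SD above or below the plate's solvent-only control mean, mostly below; inconclusive = the two repeat wells disagreed; inactive = no significant shift from solvent-only controls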;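 note: raw slope with 0.1% DMSO as baseline and bumetanide as block control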
HEK293 Tl flux: parental HEK flux effect, counter-screen; shares compounds with KCC2 mod; HEK293 parental cells, thallium flux FluoZin2, ouabain; baseline-ratio fluorescence slope, 10–20 s after thallium; thallium flux rate (normalised fluorescence) at 10 µM; hit rate 46% among 3,700; AID 1716;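 active = thallium flux rate significantly above the same plate's solvent-only control wells, beyond their mean plus 3 SD; inconclusive = the two replicate wells gave conflicting results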
KCC2 retest ouab: confirmation of human KCC2 modulators with ouabain | shares compounds with KCC2 mod | HEK293-KCC2, thallium flux FluoZin2 fluorescence; bidirectional: low = inhibitor, high = activator | raw Tl+ flux slope (below DMSO = inhibition, above = activation) at 10 µM | hit rate 48% among 3,700 | AID 1717;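 active = thallium flux slope beyond 3 SD from same-plate DMSO control mean in most replicates, usually higher, sometimes lower; inconclusive = repeat tests gave conflicting results; inactive = no significant difference from controls in most replicates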;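 note: slope of initial-normalized fluorescence between seconds 10 and 20 after thallium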
HEK293 Tl flux2: counter-screen for KCC2 modulators: effect in parental HEK293 cells; thallium flux FluoZin-2 fluorescence slope; hit rate 33% among 3,700; shares compounds with KCC2 mod; thallium flux slope at 10 µM;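 active = thallium flux slope above the same plate's solvent-control mean plus 3 SD in both duplicate wells; inconclusive = duplicate wells that disagreed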;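 note: run without ouabain in cells lacking the KCC2 cotransporter; slope of fluorescence scaled to its starting value between 10 and 20 s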
* = called active by the depositor; ? = inconclusive; . = no result shown.

SMILES	L major viab	Diaphorase act	Diaphorase inh	ROMK mod	WT yeast gro inh	KCC2 mod	KCC2 secondary	KCC2 bumet counter	KCC2 secondary2	HEK293 Tl flux	KCC2 retest ouab	HEK293 Tl flux2
O=C(Nc1cccc([N+](=O)[O-])c1)c1ccccc1	.	.	.	.	.	-0.3	.	.	.	.	.	.
Cn1nnc(NC(=S)NC(=O)c2ccc(-c3ccc(Br)cc3)o2)n1	-1	0.9	11	0.19	59*	5.2*	0.014*	0.018*	0.032	0.017*	?	0.012
CC1Cc2cc(/C=C3/SC(=S)NC3=O)ccc2O1 (centres undefined)	.	.	.	0.45	.	81*	?	0.12*	0.05*	0.065*	0.087*	0.051*
Cc1ccc(-c2ccc(/C=N/NC(=O)c3ccccc3O)o2)cc1	.	.	.	0.35	.	61*	0.02*	0.079*	0.037	0.041*	0.057*	0.015*
O=C(NC1CCCCCC1)C1CCN(c2nc3ccccc3o2)CC1	10	0.8	24	-2.2	27	.	0.0094	0.0057	?	0.0042	0.018*	0.011
COc1cccc(S(=O)(=O)Nc2ccc3sc(C)nc3c2)c1	0	0.9	14	0.21	-8	.	.	.	.	.	.	.
O=C(COC(=O)CNC(=O)c1ccccc1)Nc1cccc(Br)c1	-3	0.9	14	.	-10	0.33	.	.	.	.	.	.
O=C(NC(=S)Nc1ccc2c(c1)OCCO2)c1ccc(F)cc1Cl	-9	0.8	23	-0.081	-2	16*	0.0099	0.022*	0.033	0.012*	?	0.011
O=C(NC1(C(F)(F)F)NC(=O)N(Cc2ccccc2)C1=O)c1cccs1 (centres undefined)	7	.	.	.	.	0.0088	.	.	.	.	.	.
CN(C)S(=O)(=O)c1ccc(NC(=S)NC(=O)c2cccs2)cc1	4	0.7	26	0.12	6	4*	0.0094	0.016*	0.029	0.0084*	?	0.0097
CN(C(=O)CSc1nc2cc(Cl)ccc2c(=O)n1Cc1ccco1)C1CCS(=O)(=O)C1 (centres undefined)	14	0.9	8	-0.31	-9	12*	0.011	0.014*	0.032	0.016*	?	0.012
O=c1ccc(Cl)n[nH]1	.	.	.	.	.	0.26	.	.	.	.	.	.
O=C(CNc1cccc2ccccc12)N/N=C/c1ccc([N+](=O)[O-])cc1	-5	0.7	29	.	-10	0.59	.	.	.	.	.	.
COc1cccc(CN=c2c([N+](=O)[O-])nn(-c3ccccc3C)n2O)c1	33	0.8	18	-0.47	-7	0.055	.	.	.	.	.	.
Cc1ccc(OCc2nnc(SCC(=O)c3cccc([N+](=O)[O-])c3)n2C)cc1	0	0.9	5	.	15	.	.	.	.	.	.	.
O=C(O)C(Sc1ccncn1)c1ccccc1 (centres undefined)	-4	1	0	-0.14	-9	0.21	.	.	.	.	.	.
Cc1ccc(C(=O)N2CCC(Cc3ccccc3)CC2)cc1[N+](=O)[O-]	11	1	5	0.036	39	-5.7*	0.008	?	0.034	0.0034	0.014*	0.011
CCN(CC)c1ccc(NC(=O)c2ccccc2F)cc1	9	0.9	9	.	-14	-6.2*	0.017	?	0.029	0.0072	0.014	0.0095
CCn1ncc(CNC(=O)c2cccc([N+](=O)[O-])c2)c1C	-4	0.9	5	.	-3	0.48	.	.	.	.	.	.
CC(C)NCC(O)c1cc(O)cc(O)c1 (centres undefined)	.	.	.	.	.	-2.8*	0.0069	0.0059*	0.029	?	0.018	0.012
C=CCOc1ccc(C=Nc2ccc(Cl)cc2)c(O)c1	-6	0.8	20	-0.11	-11	-0.77	.	.	.	.	.	.
CCCCn1nnnc1NCc1cc(OC)c(OC)cc1OC	-4	0.9	10	.	-7	4.9*	0.0092	0.0061	0.031	0.007	0.019	0.01
Cc1ccc(C)c(N(C(=O)CS(=O)CC(=O)Nc2ccc3c(c2)OCO3)C(C)C(=O)NC2CCCC2)c1 (centres undefined)	-5	0.9	6	.	-4	1.3	.	.	.	.	.	.
O=C(COc1ccccc1)NC(=S)Nc1ccc(Br)cn1	.	.	.	.	.	85*	0.0071	0.045*	0.048*	0.053*	0.052*	0.041*
COc1ccc(NC(=S)NC(=O)/C=C/c2ccco2)cc1	0	0.9	6	1.2	10	4.4*	0.01	0.016*	0.037	?	?	0.012
SMILES	L major viab	Diaphorase act	Diaphorase inh	ROMK mod	WT yeast gro inh	KCC2 mod	KCC2 secondary	KCC2 bumet counter	KCC2 secondary2	HEK293 Tl flux	KCC2 retest ouab	HEK293 Tl flux2
Cc1cccc(C(=O)NC(=S)Nc2ccc(S(=O)(=O)N(C)c3ccccc3)cc2)c1	100*	0.9	9	.	41	2.5*	0.0083	0.014*	0.03	0.0077	0.026*	0.012*
O=C(Nc1cccc(C(F)(F)F)c1)Oc1ccc(Cl)c2cccnc12	.	.	.	.	.	14*	0.016	0.022*	0.031	0.014*	0.021*	0.016*
COC(=O)C1=NN(C(=O)c2ccc(Br)cc2)C(O)(C(C)(C)C)C1 (centres undefined)	-6	1	-2	0.0026	-11	66*	0.049*	0.14*	0.046*	?	0.1*	0.021*
O=C(O)c1ccc(C2CCCCC2)cn1	-6	0.9	14	0.01	32	8.3*	0.011	0.0089*	0.03	0.0077	0.019	0.01
Cc1ccc(S(=O)(=O)N(CC(O)CN2CCCCC2)c2ccccc2)cc1 (centres undefined)	0	0.9	12	.	2	.	.	.	.	.	.	.
CCOc1ccc(NC(=S)NNC(=O)c2ccc(Br)cc2)cc1	6	1	-1	1.5	29	24*	0.014*	0.055*	0.039	?	0.046*	?

High-throughput results (PubChem)
